# Source: PubChem BioAssay (The Scripps Research Institute Molecular Screening Center)
# NPY-Y1 antag: NPY-Y1 receptor antagonists, primary screen, cell-based; AID 1040, 2008; HEK293-CNG Y1 cells, membrane potential fluorescence; NPY at EC95, then isoproterenol; hit rate 1% among 200,000; Neuropeptide Y receptor type 1 (Homo sapiens), P25929; inhibition, % at 3.6 µM;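 active means inhibition above the campaign mean inhibition of all tested compounds plus 3 SD, cut at about 20% in these data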;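 further: 0% = DMSO wells given NPY plus isoproterenol and 100% = isoproterenol alone without NPY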
#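 Material: HEK293 cells co-expressing NPY Y1 receptor and cyclic-nucleotide gated channel. Timing: compound incubation 1 h at room temperature, readout 45 min post-stimulation. Signal: fluorescence, membrane potential probe.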
# NPY-Y1 PAM-ag: NPY-Y1 receptor potentiators or agonists, primary screen, cell-based. activation, % at 3.6 µM. AID 1304, 2008. NPY-Y1 expressing cells, potentiator/agonist activation. hit rate 0.37% among 220,000; in the data active means activation above about 33%, passing the limit was not always enough;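 further: cells stimulated with NPY at EC10 then isoproterenol at EC100; 0% = low agonist plus stimulus and 100% = saturating agonist plus stimulus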
# NPY-Y2 antag: NPY-Y2 receptor antagonists, primary screen, cell-based; Neuropeptide Y receptor type 2 (Homo sapiens), P49146; NPY-Y2 expressing cells, antagonist mode; AID 793, 2007; hit rate 0.99% among 140,000; inhibition, % at 2.7 µM; in the data active means inhibition above about 17%;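 further: 0% = vehicle with agonist challenge and 100% = reference antagonist with challenge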
# Target sequence (P49146 whole entry, looked up): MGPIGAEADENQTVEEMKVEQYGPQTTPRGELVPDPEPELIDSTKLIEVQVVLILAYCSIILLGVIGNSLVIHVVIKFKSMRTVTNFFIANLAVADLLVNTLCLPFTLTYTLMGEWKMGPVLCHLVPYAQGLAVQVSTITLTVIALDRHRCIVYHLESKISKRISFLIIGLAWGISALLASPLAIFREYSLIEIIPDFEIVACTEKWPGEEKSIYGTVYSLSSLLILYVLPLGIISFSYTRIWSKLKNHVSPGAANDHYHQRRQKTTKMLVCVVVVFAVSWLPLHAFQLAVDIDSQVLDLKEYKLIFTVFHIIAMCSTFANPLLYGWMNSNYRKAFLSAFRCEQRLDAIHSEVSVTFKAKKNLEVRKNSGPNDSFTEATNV
# NPY2 pot ag: NPY-Y2 potentiators or agonists, primary screen, cell-based; activation, % at 3.6 µM; AID 1359, 2008; Neuropeptide Y receptor type 2 (Homo sapiens), P49146; hit rate 0.45% among 220,000; cells expressing NPY-Y2, potentiator/agonist read-out; in the data active means activation above about 27%;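 further: cells stimulated with NPY near EC25 plus isoproterenol at EC100; 0% = vehicle plus submaximal agonist and 100% = vehicle plus saturating agonist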
# * marks the source's active call; other numbers are inactive results; x = not tested or not shown. Hits are enriched below; roughly 1.8% of the tested compounds scored in any of these assays.
SMILES,NPY-Y1 antag,NPY-Y1 PAM-ag,NPY-Y2 antag,NPY2 pot ag
CC(=O)N(Cc1ccco1)C1(C(=O)NC2CCCCC2)CCCCC1,10,19,5,-3
CCC(=O)N(CCC(c1ccco1)c1ccccc1OC)Cc1cccs1 (configuration not stated),25*,-3,22*,1
Cc1cc(Oc2ccc(Br)cc2)nc(SCC(=O)c2ccccc2)n1,52*,-72,39*,-56
Cc1ccc(NC(=O)NCc2ccc3c(c2)OCO3)cc1C,0,-18,x,-17
CCOC(=O)C1CCN(CC(O)COCc2ccc3c(c2)OCO3)CC1 (configuration not stated),-1,1,x,-3
COc1ccc(NS(=O)(=O)c2ccc(OC)c(OC)c2)cc1OC,0,9,2,0
COC(=O)c1ccccc1NC(=O)c1ccc(COc2ccc3c(c2)CCC3)cc1,0,-11,9,5
Cc1c(C(=O)Oc2cccc3ccccc23)cnn1-c1ccccc1,-1,-22,18*,4
Cc1cc(C#N)c(C)n1-c1cc(C(F)(F)F)ccc1N1CCOCC1,21*,-13,20*,-17
O=C(NC1CCCCC1)C(c1cccs1)N(Cc1cccs1)C(=O)c1cccs1 (configuration not stated),41*,-49,18*,-11
C=C(C)c1cccc(C(C)(C)NC(=O)N(Cc2ccccc2)Cc2ccco2)c1,14,-5,28*,-9
NC(=O)c1cccn1Cc1ccccc1Cl,5,-2,6,10
COC(=O)c1cc(NC(=O)CC2SC(=Nc3ccccc3)N(CCc3c[nH]c4ccccc34)C2=O)cc(C(=O)OC)c1 (configuration not stated),-8,47*,-4,35*
Cc1nonc1CC(=O)N1CCCC(C(=O)c2ccc(Cl)cc2)C1 (configuration not stated),2,-14,x,-17
COc1ccc(-n2c(-c3ccc(Br)cc3)c[n+]3c2CCc2ccccc2-3)cc1,59*,-98,25*,-5
COCC(C)n1c(SCc2ccc(OC)c(F)c2)nc2ccccc2c1=O (configuration not stated),17,-4,x,-25
O=C(CN(Cc1ccccc1)C(=O)c1ccco1)NCc1ccc(F)cc1,1,6,2,1
O=C(O)Cc1ccc(S(=O)(=O)Nc2ccccc2C(=O)O)cc1,-3,-5,x,-20
O=c1c(Cl)c(Cl)cnn1Cc1nnc(-c2ccccc2Br)o1,-2,-3,x,-5
COc1ccc([C@H]2[C@H](C(=O)C(C)(C)C)N3N=Cc4ccccc4C3[C@]23N=C(c2ccccc2)OC3=O)cc1 (some centres not stated),27*,13,1,6
CN(Cc1ccccc1)S(=O)(=O)c1ccc(S(=O)(=O)N2CCN(CCC#N)CC2)cc1,-5,-1,0,-12
Cc1ccc(S(=O)(=O)NN2C(=O)/C(=C/c3cccn3C)SC2=S)cc1,28*,-42,9,-26
O=C1C2CC=C(Cl)CC2C(=O)N1CC1OCCc2ccccc21 (configuration not stated),16,-70,11,-31
Cn1c(=O)c2c(nc(CN3CCc4ccccc4C3)n2CCc2ccccc2)n(C)c1=O,26*,4,8,-3
CCCCOC(=O)c1cc(C)nc2ccc(Br)cc12,7,101*,4,31*
SMILES,NPY-Y1 antag,NPY-Y1 PAM-ag,NPY-Y2 antag,NPY2 pot ag
CCn1cc(CN(C)S(=O)(=O)c2cccc([N+](=O)[O-])c2)cn1,2,-6,x,8
O=C(Nc1ccccc1)C1=C(c2ccccc2)S(=O)(=O)CCS1(=O)=O,-8,64*,x,45*
O=C1CCC(C(=O)N(Cc2ccco2)C2(C(=O)NC3CCCC3)CCCCC2)N1 (configuration not stated),22*,-26,23*,6
CN(C)Cc1ccccc1Sc1ccccc1Br,16,-16,9,-4
Cc1cc2c(cc(C(=O)N3CCC(C(=O)N4CCCC4)CC3)n2Cc2c(F)cccc2Cl)o1,26*,-2,21*,-13
COc1ccc(CCC(=O)Nc2nc3c(s2)CN(C)CC3)cc1OC,5,6,1,9
COC(=O)[C@@]1(Cc2ccc(OC)cc2)[C@H]2c3cc(C(=O)N4CCCC4)n(Cc4ccc(C)o4)c3C[C@H]2CN1C(=O)c1ccccc1,32*,-6,23*,3
